# Reference: ChEMBL document CHEMBL1129493 (J Med Chem, 1996)
# pIC50, pKi: −log10 of the molar value. Activity calls are given as the source filed them.
# Assays:
# Candida albicans = experiment: Minimum inhibitory concentration evaluated against Candida albicans; assay type: functional
# Dihydrofolate reductase [1] = target: T1, Dihydrofolate reductase (Candida albicans, UniProt P22906); experiment: Inhibition of Dihydrofolate reductase enzyme from Candida albicans
# T1 sequence (P22906 whole entry): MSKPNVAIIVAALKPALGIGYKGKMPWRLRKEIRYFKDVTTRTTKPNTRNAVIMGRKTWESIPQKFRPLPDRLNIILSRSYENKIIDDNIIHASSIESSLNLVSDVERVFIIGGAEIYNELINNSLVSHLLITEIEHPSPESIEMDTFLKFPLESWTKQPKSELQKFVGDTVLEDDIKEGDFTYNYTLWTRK
# Dihydrofolate reductase [2] = target: T2, Dihydrofolate reductase (Homo sapiens, UniProt P00374); experiment: Inhibition of human recombinant Dihydrofolate reductase enzyme
# T2 sequence (P00374 whole entry): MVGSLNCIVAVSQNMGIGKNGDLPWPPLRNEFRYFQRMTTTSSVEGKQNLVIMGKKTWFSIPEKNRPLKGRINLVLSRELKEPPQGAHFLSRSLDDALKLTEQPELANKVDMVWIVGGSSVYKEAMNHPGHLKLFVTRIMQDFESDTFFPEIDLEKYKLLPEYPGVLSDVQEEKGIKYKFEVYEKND
# HCT-8 = experiment: Activity was evaluated against HCT-8 tumor cells; assay type: functional, cell-based; conditions: Homo sapiens
# How it was run: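 Cytotoxicity was read by MTT dye reduction for suspension cultures or sulforhodamine B for monolayer cultures. For reversal of multidrug resistance, reserpine was added as reversing agent ([…] as printed).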
# [3] = Tissue distribution of the in rat lung relative to plasma concentration of 1 mg/kg; relative concentration
# [4] = Tissue distribution of the in rat brain relative to plasma concentration of 1 mg/kg; relative concentration
MIC (Candida albicans) [µg/mL],pKi (Dihydrofolate reductase [1]),pKi (Dihydrofolate reductase [2]),pIC50 (HCT-8),Kp [3],Kp [4],SMILES,No. of mice infected /total (Mus musculus)
0.1,> 10.30,13.00,9.09,,,CCc1cc2c3c(N)nc(N)nc3ccc2n1C(C)CC (stereo not drawn),
0.1,9.48,> 11.70,8.85,,,CCn1c(C(C)C)cc2c3c(N)nc(N)nc3ccc21,
> 0.1,,,8.89,,,CCc1cc2c3c(N)nc(N)nc3ccc2n1C(C)(C)C,
> 0.1,9.42,,7.28,,,CCCCc1cc2c3c(N)nc(N)nc3ccc2n1C(C)(C)C,
0.05,> 10.22,12.70,8.89,,,CC(C)n1c(C(C)(C)C)cc2c3c(N)nc(N)nc3ccc21,
0.025,11.15,12.40,8.68,,,CCC(C)(C)n1c(C)cc2c3c(N)nc(N)nc3ccc21,

# More lines, now with the values behind:
SMILES,MIC (Candida albicans) [µg/mL],pKi (Dihydrofolate reductase [1]),pKi (Dihydrofolate reductase [2]),pIC50 (HCT-8),Kp [3],Kp [4],No. of mice infected /total (Mus musculus)
CCc1cc2c3c(N)nc(N)nc3ccc2n1C(CC)CC,0.1,> 10.22,12.70,9.24,,,
CCc1cc2c3c(N)nc(N)nc3ccc2n1CC,0.2,9.48,11.00,9.23,,,
COc1cc(Cc2cnc(N)nc2N)cc(OC)c1OC,,,,,,,Partially active
CC(C)c1cc2c(ccc3nc(N)nc(N)c32)[nH]1,0.05,9.80,11.00,,,,
Cc1nc(N)nc(N)c1-c1ccc(Cl)c(Cl)c1 [METOPRINE],,,,,31,6.5,
CCCc1cc2c3c(N)nc(N)nc3ccc2n1CC,0.1,9.19,10.62,8.51,,,
CCc1cc2c3c(N)nc(N)nc3ccc2n1C,0.1,8.89,10.54,8.10,,,
